TRPC6 activator – mouse TRPC6 channel activation | Q61143 | HEK293-TRPC6 membrane potential dye fluorescence; stronger effect = higher value | B-score at 10 µM | 310,000 tested, 0.13% active;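 active = B-score of the integrated fluorescence ratio above library mean plus 3 SD, and starting fluorescence ratio within library mean plus 5 SD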;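 note: higher score means more depolarization so channel activation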
TRPC4 agonist – activators of mouse TRPC4 channel; Q9QUQ5; HEK293 TRPC4beta/mu-opioid, Fluo4 calcium fluorescence; stronger effect = higher value; B-score at 10 µM; 310,000 tested, 0.49% active; AID 2237;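 active = B-score above 5 SD of library B-scores, and initial fluorescence ratio not above library mean plus 5 SD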;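 note: positive B-score marks a calcium rise read as TRPC4 activation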
Target sequence (Q9QUQ5 whole entry, looked up): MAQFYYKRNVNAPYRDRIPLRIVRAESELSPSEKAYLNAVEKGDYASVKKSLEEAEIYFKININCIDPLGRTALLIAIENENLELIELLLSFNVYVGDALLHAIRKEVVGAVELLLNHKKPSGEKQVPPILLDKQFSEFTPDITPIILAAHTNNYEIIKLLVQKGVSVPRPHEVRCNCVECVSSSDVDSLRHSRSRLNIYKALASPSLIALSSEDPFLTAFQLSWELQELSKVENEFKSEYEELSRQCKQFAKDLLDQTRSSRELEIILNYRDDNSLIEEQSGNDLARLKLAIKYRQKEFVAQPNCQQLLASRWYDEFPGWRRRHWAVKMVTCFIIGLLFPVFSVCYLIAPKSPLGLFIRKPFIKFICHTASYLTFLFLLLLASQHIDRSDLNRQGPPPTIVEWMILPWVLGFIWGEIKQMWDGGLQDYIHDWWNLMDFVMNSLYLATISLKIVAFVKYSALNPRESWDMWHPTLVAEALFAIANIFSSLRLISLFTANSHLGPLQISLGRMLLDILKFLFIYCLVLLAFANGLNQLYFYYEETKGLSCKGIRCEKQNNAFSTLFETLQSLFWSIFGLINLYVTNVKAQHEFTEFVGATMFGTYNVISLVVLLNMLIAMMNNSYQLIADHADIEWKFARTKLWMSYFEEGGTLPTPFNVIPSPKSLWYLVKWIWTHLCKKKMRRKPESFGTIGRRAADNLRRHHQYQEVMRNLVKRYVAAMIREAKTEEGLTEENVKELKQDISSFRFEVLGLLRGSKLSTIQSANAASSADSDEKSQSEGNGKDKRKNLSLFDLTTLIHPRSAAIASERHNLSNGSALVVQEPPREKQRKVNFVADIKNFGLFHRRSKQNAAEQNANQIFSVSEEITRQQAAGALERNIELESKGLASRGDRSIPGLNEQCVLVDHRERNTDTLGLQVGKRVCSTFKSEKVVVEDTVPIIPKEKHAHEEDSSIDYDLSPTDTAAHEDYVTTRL
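Incubation: 45 min room-temperature Fluo4 loading, 110 s read / System: HEK293 cells stably co-expressing mouse TRPC4beta and mu-opioid receptor / Signal: Fluo4 fluorescence, kinetic / Control set: buffer (low) and maximal DAMGO (high) / Measure: integrated baseline-normalised fluorescence ratio, converted to per-well B score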
TRPC4 block – inhibitors of mouse TRPC4 channel | B-score at 10 µM | 300,000 tested, 0.39% active | Q9QUQ5 | HEK293 TRPC4beta/mu-opioid, DAMGO-evoked Fluo4 calcium flux; stronger effect = lower value;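 active = B-score over 3 SD under the library average, no early fluorescence shift, positive overall ratio signal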
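test system = HEK293 cells with stable TRPC4beta plus mu-opioid receptor expression | detection = Fluo4 Ca2+ flux fluorescence | read-out = integrated fluorescence ratio relative to baseline, converted to per-well B score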
TRPC4 potent – TRPC4 (mouse) allosteric potentiation; Q9QUQ5; HEK293 TRPC4beta/mu-opioid, DAMGO EC20, Fluo-4 Ca2+ flux; stronger effect = higher value; B-score at 10 µM; 310,000 tested, 0.42% active;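 active = B-score of calcium response area above 5 SD of library B-scores, with initial fluorescence ratio within 5 SD of library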;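 note: B-score of integrated fluorescence ratio over time as area under calcium response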
TRPC6 inh – mouse TRPC6 channel inhibition; HEK293-TRPC6, membrane potential dye, ACh-evoked depolarization; stronger effect = lower value; B-score at 10 µM; 310,000 tested, 1.1% active;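 active = B-score under library mean minus 3 SD, initial fluorescence not abnormally high, positive integrated signal ratio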;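 note: B-score derived from integrated fluorescence ratio over the kinetic read; more negative B-score means stronger inhibition of depolarization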
TRPC4 sel inh 2 – mouse TRPC4 off-target activity of TRPC6 inhibitors, second screen. shares compounds with TRPC6 inh. HEK293 TRPC4/MOR, membrane potential dye fluorescence; channel activated by saturating DAMGO dose. inhibition, % at 10 µM. 920 tested, 42% active. AID 2776;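 active = compounds whose fluorescence signal differed from control wells by over 3 SD, either direction, in both duplicate plates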
TRPC4 spec – tests whether TRPC6 inhibitors also affect mouse TRPC4; shares compounds with TRPC6 inh; HEK293 TRPC4/mu-opioid, membrane potential fluorescence; activity change, negative = inhibition, % at 10 µM; 920 tested, 61% active;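 active = rise or fall in signal beyond 3 SD of buffer-only wells in both replicate plates, either sign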;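 note: integrated kinetic ratio of fluorescence range over baseline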
HEK293 MPD ctr 2-1 – parental HEK293 nonspecific activity of TRPC6 inhibitors, second screen; shares compounds with TRPC6 inh; parental HEK293 membrane potential dye fluorescence; maximal acetylcholine challenge after compound addition; signal change vs control, % at 10 µM; 920 tested, 31% active;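 active = membrane potential signal moving either way by over 3 SD of the maximum-effect control, in both duplicate plates, meaning non-specific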
HEK293 MPD ctr-1 – checks TRPC6 inhibitor effects in parental HEK293 cells | shares compounds with TRPC6 inh | parental HEK293 membrane potential dye fluorescence | membrane potential signal change, % at 10 µM | 920 tested, 60% active | AID 2780;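 active = membrane potential signal shifting up or down by more than 3 SD of buffer-only wells, on both duplicate plates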
HEK293 MPD ctr-2 – parental HEK293 nonspecific activity of TRPC6 modulators; membrane potential signal change, % at 10 µM; shares compounds with TRPC6 inh; 2,400 tested, 51% active; membrane potential dye fluorescence;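 active = membrane potential signal moves up or down beyond 5 SD from buffer-only wells, on both duplicate plates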
HEK293 MPD ctr 2-2 – parental HEK293 nonspecific activity of TRPC6 modulators, second screen; inhibition, % at 10 µM; 2,400 tested, 14% active; membrane potential dye fluorescence; after compound, maximal acetylcholine stimulation; AID 488926; shares compounds with TRPC6 inh;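 active = membrane potential signal drops by more than 5 SD from the mean control signal, in both duplicate plates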;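 note: plate controls were acetylcholine ECmax control wells for no effect and buffer only wells for full effect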
TRPC4 ctr mod – tests whether TRPC6 modulators also affect mouse TRPC4 | shares compounds with TRPC6 inh | HEK293 TRPC4/mu-opioid, membrane potential fluorescence | percent change from control (negative = decrease, positive = increase), % at 10 µM | 2,400 tested, 69% active | AID 488927;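 active = membrane potential signal moved up or down beyond 5 SD of buffer control wells, in both duplicate plates, actives on both sides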;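 note: plate controls were assay buffer wells for no effect and DAMGO maximal-effect wells for full effect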
TRPC4/MOR inh 2 – second check of whether TRPC6 modulators also affect mouse TRPC4 | shares compounds with TRPC6 inh | HEK293 TRPC4/mu-opioid, membrane potential dye fluorescence; stimulated with maximal-effect DAMGO | inhibition, % at 10 µM | 2,400 tested, 55% active | AID 488928;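 active = drop in membrane potential signal beyond 5 SD of the control wells in both duplicate plates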;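 note: TRPC4 counter screen for TRPC6 hits run under conditions tuned for TRPC6 not TRPC4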
TRPC6 block conf – mouse TRPC6 inhibitor confirmation; HEK293-TRPC6, membrane potential dye, ACh-evoked depolarization; 3,300 tested, 43% active; inhibition, % at 10 µM; shares compounds with TRPC6 inh;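 active = fluorescence ratio falls more than 5 SD below the full-stimulation control mean, in both duplicate runs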;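 note: integrated fluorescence ratio of peak minus minimum over baseline after agonist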
TRPC6 act conf – confirmation of mouse TRPC6 activators | shares compounds with TRPC6 inh | HEK293-TRPC6 membrane potential dye fluorescence, FDSS | activation, % at 10 µM | 2,800 tested, 11% active | AID 488961;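 active = ratio signal rise beyond 5 SD above unstimulated control wells' mean, seen in both duplicate runs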;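 note: plate controls were buffer EC0 wells for no effect and acetylcholine ECmax response for full effect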
* hit, by the source's call; i = inactive; . = no result shown. Sampled rows, rich in hits. Any-hit rate of the full collection: about 2.3%.

SMILES	TRPC6 activator	TRPC4 agonist	TRPC4 block	TRPC4 potent	TRPC6 inh	TRPC4 sel inh 2	TRPC4 spec	HEK293 MPD ctr 2-1	HEK293 MPD ctr-1	HEK293 MPD ctr-2	HEK293 MPD ctr 2-2	TRPC4 ctr mod	TRPC4/MOR inh 2	TRPC6 block conf	TRPC6 act conf
O=C1CCC(C(=O)O)(c2ccccc2)C1 (stereo not given)	i	i	i	i	-5.1*	.	.	.	.	i	i	i	i	i	i
Cc1cc(C)nc(NS(=O)(=O)c2ccc(NC(=O)CSc3nc(-c4ccccc4)c(C#N)c(=O)[nH]3)cc2)n1	13*	i	i	i	i	.	.	.	.	i	i	10%*	i	i	81%*
COc1cc(/C=C2\SC(=S)N(NS(=O)(=O)c3ccccc3)C2=O)ccc1O	15*	i	i	i	i	.	.	.	.	490%*	74%*	64%*	i	i	57%*
CCCN(CC(=O)Nc1ccccc1C)C(=O)c1ccc(=O)n(Cc2ccccc2)n1	i	i	i	i	-5.1*	.	.	.	.	90%*	i	16%*	i	i	i
O=C(c1csc2c1CCCC2)N1CCN(c2cccc(C(F)(F)F)c2)CC1	i	i	i	i	i	.	.	.	.	.	.	.	.	.	.
Cc1cc(C(C)(C)C)ccc1OCC(=O)N/N=C\c1c(C)n(C)n(-c2ccccc2)c1=O	i	i	i	i	i	.	.	.	.	.	.	.	.	.	.
COc1cc(C)c(/C=C(\C#N)C(=O)Nc2ccc(C)cc2)cc1C(C)C	i	i	i	i	i	.	.	.	.	.	.	.	.	.	.
CCCCCCN1C=CC=C/C1=C\C=C(C#N)C#N	13*	i	i	i	i	.	.	.	.	253%*	i	75%*	i	i	102%*
CC(C)n1cc(CNC(=O)C2CCC(=O)N(Cc3ccccc3F)C2)cn1 (stereo not given)	i	i	i	i	i	.	.	.	.	.	.	.	.	.	.
CC(C)[N+](C)(CCOC(=O)C1c2ccccc2Oc2ccccc21)C(C)C	i	i	i	i	-9.5*	i	i	-18%*	i	.	.	.	.	105%*	i
C=CCc1cc(C)ccc1OCCn1ccnc1	i	i	i	i	i	.	.	.	.	.	.	.	.	.	.
COc1cccc(CN2CCN(C(=O)c3cccc(OC)c3)CC2)c1	i	i	i	i	i	.	.	.	.	.	.	.	.	.	.
